Bioassay records from PubChem BioAssay.
OX1R antag-1 = antagonists of human orexin 1 receptor (OX1R); inhibition, % at 6.6 µM; OX1R-expressing cells, FRET antagonist read-out; O43613; 330,000 compounds, 1.8% hits; in the data active = inhibition mostly above about 38%, no sharp cut-off; inactive = mostly below about 40%;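 note: 0% = agonist challenge alone and 100% = reference antagonist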
TAAR1 antagonist = human TAAR1 antagonism; Q96RJ0; CHO RD-HGA16 TAAR1, Fluo-8 calcium fluorescence, antagonist; inhibition, % at 3 µM; 360,000 compounds, 1.5% hits;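 active = inhibition above a per-plate cutoff, the mean inhibition of test compounds on that plate plus 3 SD, cut at about 49% in these data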;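 note: 0% = DMSO plus EC80 beta-PEA response and 100% = DMSO alone without agonist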
Target sequence (Q96RJ0 whole entry, looked up): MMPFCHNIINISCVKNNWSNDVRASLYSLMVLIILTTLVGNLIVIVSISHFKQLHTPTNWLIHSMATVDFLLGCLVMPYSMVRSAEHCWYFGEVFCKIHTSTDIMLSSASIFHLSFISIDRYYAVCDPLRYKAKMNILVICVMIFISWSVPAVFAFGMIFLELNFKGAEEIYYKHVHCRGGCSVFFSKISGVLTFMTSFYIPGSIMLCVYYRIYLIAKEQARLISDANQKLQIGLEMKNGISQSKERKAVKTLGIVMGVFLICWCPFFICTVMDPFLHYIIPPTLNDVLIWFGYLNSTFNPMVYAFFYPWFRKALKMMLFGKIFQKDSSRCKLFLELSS
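System: RD-HGA16 CHO cells with stable hTAAR1 and Gα16 | Probe or stimulus: EC80 β-phenethylamine stimulus | Dosing: 3 µM, single point | Times: Dye loading 75 min at 37 °C, then 30 min room temperature | Measured by: Fluo-8 calcium-sensitive fluorescence | Read-out basis: % inhibition of agonist calcium response | Replicates: n of 1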
CHO parental Ca = counter-screen: ATP calcium response change in parental CHO cells; parental CHO-K1, ATP-induced calcium, Fluo-8 fluorescence; inhibition, % at 5.6 µM; 330,000 compounds, 0.63% hits; AID 463079;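 active = inhibition above that plate's mean sample inhibition plus 3 SD, cut at about 26% in these data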;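 note: 0% = ATP-challenged DMSO wells and 100% = DMSO wells without ATP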
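Material: Parental CHO cells | Reagent: ATP | Compound dosing: Single nominal dose of 5.6 µM per compound | Detection: Intracellular calcium via Fluo-8 no-wash fluorescent dye | Read-out: % inhibition of ATP-induced calcium mobilization | Benchmarks: Low control ATP plus DMSO, high control DMSO only | Replicates: Singlicate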
OX1R antag-2 = blocks the human orexin 1 receptor. O43613. CHO/OX1R cells, Fluo-8 calcium fluorescence, orexin A. inhibition, % at 5 µM. 330,000 compounds, 0.43% hits. AID 434989;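 active = inhibition above its plate's threshold, mean inhibition of all tested compounds on the plate plus 3 SD, cut at about 37% in these data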;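 note: 0% = orexin A challenge wells and 100% = SB-334867-A antagonist wells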
TAAR1 ag = agonists of human TAAR1 | activation, % at 3 µM | Q96RJ0 | 360,000 compounds, 0.99% hits | CHO RD-HGA16 TAAR1, Fluo-8 calcium fluorescence; vehicle wells 0%, saturating PEA agonist 100%;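 active = activation above the mean activation of all test compounds in the run plus 3 SD, cut at about 38% in these data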
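Test system: RD-HGA16 (CHO) cells co-expressing Gα16 and hTAAR1; dosing: one-point dosing at 3 µM (nominal); timing: 17-24 h seeding, 75 min 37 °C dye, 30 min RT; signal: kinetic Fluo-8 calcium fluorescence; read-out basis: % activation relative to PEA EC100 response; controls: DMSO and PEA EC100; replicates: n 1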
GalR3 antagonist = blocks the human galanin receptor 3; O60755; HEK293 GalR3-CNG cAMP membrane potential fluorescence; galR3 body fused to GalR1 C-terminus; inhibition, % at 3 µM; 360,000 compounds, 0.44% hits;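 active = inhibition above the screen-wide average plus 3 SD, cut at about 13% in these data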;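 note: forskolin and galanin both at EC90 stimulate the cells; cAMP rise reported by CNG channel membrane potential dye signal; 0% = forskolin plus galanin with DMSO and 100% = forskolin alone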
Target sequence (O60755 1-299 limits assumed): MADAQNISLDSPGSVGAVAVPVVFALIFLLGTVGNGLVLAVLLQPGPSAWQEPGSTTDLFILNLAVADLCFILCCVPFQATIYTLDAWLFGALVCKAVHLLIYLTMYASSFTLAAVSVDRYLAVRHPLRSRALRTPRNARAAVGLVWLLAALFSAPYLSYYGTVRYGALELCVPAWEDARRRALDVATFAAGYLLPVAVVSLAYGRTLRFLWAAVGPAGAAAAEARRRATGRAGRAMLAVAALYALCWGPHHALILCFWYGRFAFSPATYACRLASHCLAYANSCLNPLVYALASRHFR
OX1R HTRF conf = OX1R (human) antagonism, HTRF confirmed; shares compounds with OX1R antag-1; OX1R-expressing cells, HTRF antagonist assay; inhibition, % at 6.6 µM; 1,800 compounds, 49% hits; in the data active = inhibition above about 55%;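 note: CHO cells expressing OX1R stimulated with orexin A at about EC80; 0% = agonist challenge alone and 100% = reference antagonist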
CHO-K1 HTRF = counter-screen: parental CHO-K1 HTRF response | inhibition, % at 6.6 µM | shares compounds with OX1R antag-1 | parental CHO-K1 cells, HTRF counterscreen | 1,800 compounds, 48% hits | AID 493232; in the data active = inhibition above about 17%;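 note: 0% = agonist challenge with vehicle and 100% = vehicle alone without agonist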
* hit, by the source's call; / = no result shown. This is a sample that favours compounds with a hit; in the whole collection about 4.2% have one here.

SMILES	OX1R antag-1	TAAR1 antagonist	CHO parental Ca	OX1R antag-2	TAAR1 ag	GalR3 antagonist	OX1R HTRF conf	CHO-K1 HTRF
CCOC(=O)c1ccc(CNCc2ccccc2)cc1	80*	4	-8	-28	6	8	27	-2
O=C(Cc1cccs1)Nc1cccc(-c2nc3ccccc3o2)c1	77*	28	-21	7	10	-4	74*	0
CCn1c(=O)cc(OCC(=O)Nc2ccc(OC)c(OC)c2)c2ccccc21	82*	1	-6	-11	7	-6	21	4
COc1cccc(C(=O)Nc2cccc(-c3nnc(-c4ccco4)o3)c2)c1	104*	43	-22	-25	17	-1	35	5
COc1ccc(Nc2ncc(C(=O)O)c3ccccc23)cc1	8	4	-9	-1	0	-4	/	/
CCOC(=O)c1ccc(NC(=O)c2cc3ccccc3o2)cc1	77*	47	-24	18	5	-3	72*	0
O=S(=O)(c1ccc(NC(=S)N/N=C/c2ccc(O)c(O)c2)cc1)N1CCOCC1	2	3	4	-20	2	-4	/	/
O=C1c2ccc(-c3ccc4c(c3)C(=O)N(CCO)C4=O)cc2C(=O)N1CCO	174*	24	-5	-9	8	-3	66*	82*
COc1ccccc1NC(=O)c1ccc(NC(=O)c2ccco2)cc1	10	4	-14	-17	5	-10	/	/
Cc1ccccc1Nc1cc(C(=O)NCc2ccco2)c2ccccc2n1	83*	30	-17	7	10	-2	50	3
Cc1cc(C)c2sc(N(CCCN(C)C)C(=O)c3ccc(S(=O)(=O)N4CCc5ccccc5C4)cc3)nc2c1	-1	/	-15	-3	/	/	/	/
O=C1COc2ccc(-c3csc(=Nc4ccc(OC(F)F)cc4)n3CC3CCCO3)cc2N1 (configuration not stated)	9	-34	-34	-23	4	-3	/	/
COCCCNC(=S)N1CCN(c2nc(-c3ccccc3)cs2)CC1	22	37	-1	-16	10	-2	/	/
Cc1cccc2c3nc4ccccc4nc3n(C)c12	81*	-1	-12	24	0	-10	92*	15
Cc1cc(OC2CCCCC2)nc(NCc2ccccc2)n1	10	-19	-27	-32	2	1	/	/
CC1=C(C(=O)OC2CCCCC2)C(c2ccc(O)cc2)NC(=O)N1 (configuration not stated)	1	1	8	-9	0	-11	/	/
O=C(Nc1ccc([N+](=O)[O-])cc1)C(=O)Nc1cccc(C(=O)O)c1	79*	-23	-6	-6	1	-1	36	32*
CC(=O)N1CCN(c2ccc([N+](=O)[O-])cc2C#N)CC1	100*	13	4	4	8	-6	38	47*
O=C1c2ccc(Oc3ccc4c(c3)C(=O)N(CCCO)C4=O)cc2C(=O)N1CCCO	136*	-7	-20	-5	18	-3	45	25*
Cc1ccccc1CNC(=O)c1ccccc1NS(C)(=O)=O	105*	3	-12	0	2	-3	26	0
C[C@H](O)[C@@H]1C(=O)N2CCc3c([nH]c4cccc(-c5ccccc5)c34)[C@@H]2C[C@@H]1N(C)C(=O)OCc1ccccc1	/	22	/	/	0	-4	/	/
COc1ccc(C(=O)Nc2ccc3ccccc3n2)cc1OC	77*	3	-17	-2	10	-11	78*	1
N=c1c(C(=O)NC2CCCC2)cc2c(=O)n3ccccc3nc2n1CCN1CCOCC1	102*	4	-8	-7	8	-2	35	43*
O=C(CCc1nc(-c2ccccc2F)no1)NCCN1CCN(Cc2ccccc2)CC1	28	3	-20	-12	1	0	/	/
Cc1cccc(NC(=O)Nc2cccc(C#N)c2)n1	91*	8	-13	-21	-1	-2	54	5
SMILES	OX1R antag-1	TAAR1 antagonist	CHO parental Ca	OX1R antag-2	TAAR1 ag	GalR3 antagonist	OX1R HTRF conf	CHO-K1 HTRF
CCCC[n+]1ccn(C2=C([O-])c3ccccc3C(=O)/C2=N\S(=O)(=O)c2ccccc2)c1	165*	0	-25	-28	4	-4	55	94*
O=C(COC(=O)CN1C(=O)C(=O)c2ccccc21)OCN1C(=O)c2ccccc2C1=O	84*	-8	-1	-15	0	-9	19	6
COC(=O)[C@H](CC(C)C)N(Cc1ccccc1)S(=O)(=O)N(Cc1ccccc1)[C@@H](CC(C)C)C(=O)OC	8	3	15	17	1	8	/	/
O=C(COc1cccc(NC(=O)c2ccccc2)c1)c1ccc(F)cc1	10	30	-13	-29	15	-1	/	/
O=S(=O)(NCCc1ccncc1)c1ccc(F)cc1	5	-6	-3	-2	7	0	/	/
O=C(Nc1ccccn1)c1ccc2ccccc2n1	86*	2	-18	-3	-1	-6	68*	-5
CC1CC(C)CN(C(=O)/C=C/c2ccc([N+](=O)[O-])s2)C1 (configuration not stated)	/	20	/	/	-1	-4	/	/
Cc1ccccc1NC(=O)Cc1cccc(C(F)(F)F)c1	-5	0	-9	-30	13	-4	/	/
COCC(C)NC(=O)c1cccc([N+](=O)[O-])c1 (configuration not stated)	127*	5	-1	2	0	1	19	19*
N#Cc1c(-c2ccccc2)cc(-c2ccc3c(c2)OCO3)[nH]c1=O	9	-23	-11	-14	-1	-2	/	/
N#CCSc1nc(-c2ccccc2)nc2ccccc12	94*	2	-13	18	15	-11	89*	5
CCN(CC(=O)Nc1ccccc1OC)C(=O)COc1ccc2ccccc2c1	97*	4	-19	14	4	4	66*	4
COC(=O)c1nn(-c2ccc(OC)cc2)c(=O)c2c(N)sc(C)c12	83*	4	-12	-19	2	-2	43	43*
COc1ccc(C(=O)Nc2ccc(F)cc2F)cc1OC	4	-23	-6	-13	1	-2	/	/
NC(=O)c1c(NC(=O)c2ccc([N+](=O)[O-])o2)sc2c1CCCC2	13	-18	1	1	-2	-5	/	/
CC(=O)N1CCN(C(=O)C2(NC(=O)Nc3ccccc3Cl)CCCCC2)CC1	2	-4	-4	-10	-2	3	/	/
